Assay results taken from PMC5900333 (ACS Medicinal Chemistry Letters, 2018).

Legend:
Rat pharmacokinetics = settings: both, Sprague-Dawley, in vivo, iv
[1] = target: rabbit fast skeletal muscle myofibrils (Oryctolagus cuniculus, UniProt P02586+P02641+P02643); test: Fast skeletal myofibril ATPase assay; assay type: biochemical; settings: 14 vs 13; 25 vs bromo 14
Procedure, shortened: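 Rabbit fast skeletal muscle myofibrils; the read-out is the rate of ATP hydrolysis. The assay runs at a calcium level of 25% of that giving a maximal response in control preparations. AC40 is the test compound concentration that raises myofibril ATPase activity by 40%. Experiments were run in duplicate, and the fold potency change is taken from the AC40 values.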

tibialis anterior = settings: healthy humans, nerve stimulation; cited from earlier work
Mouse pharmacokinetics = settings: in vivo, iv, 1 mg/kg
[2] = Microsomal turnover, human; assay type: in vitro ADME
[3] = In vivo clearance across nonclinical species vs hepatic blood flow
[4] = ALS patients taking both 25 and Riluzole; cited from earlier work
patients with ALS = settings: Phase 3, patients with ALS; ref VITALITY-ALS, NCT02496767; cited from earlier work
[5] = tested on: PT-EAMG (passive transfer experimental autoimmune myasthenia gravis) rat model; settings: rats treated with anti-nAchRα antibody; cited from earlier work
Microsomal turnover, rat = assay type: in vitro ADME
B6SJL-SOD1^G93A mouse = settings: B6SJL-SOD1G93A mice, single dose; cited from earlier work
[6] = tested on: extensor digitorum longus (EDL) muscle; test: In situ EDL muscle force; assay type: in vivo; settings: rat, systemic infusion, submaximal stimulation rates
CYP1A2 = target: T1, CYP1A2 (Homo sapiens, UniProt P05177); test: Cytochrome P450 inhibition and time-dependent inhibition; assay type: in vitro ADME; settings: liver microsomes, probe phenacetin
T1 sequence (P05177 1-516): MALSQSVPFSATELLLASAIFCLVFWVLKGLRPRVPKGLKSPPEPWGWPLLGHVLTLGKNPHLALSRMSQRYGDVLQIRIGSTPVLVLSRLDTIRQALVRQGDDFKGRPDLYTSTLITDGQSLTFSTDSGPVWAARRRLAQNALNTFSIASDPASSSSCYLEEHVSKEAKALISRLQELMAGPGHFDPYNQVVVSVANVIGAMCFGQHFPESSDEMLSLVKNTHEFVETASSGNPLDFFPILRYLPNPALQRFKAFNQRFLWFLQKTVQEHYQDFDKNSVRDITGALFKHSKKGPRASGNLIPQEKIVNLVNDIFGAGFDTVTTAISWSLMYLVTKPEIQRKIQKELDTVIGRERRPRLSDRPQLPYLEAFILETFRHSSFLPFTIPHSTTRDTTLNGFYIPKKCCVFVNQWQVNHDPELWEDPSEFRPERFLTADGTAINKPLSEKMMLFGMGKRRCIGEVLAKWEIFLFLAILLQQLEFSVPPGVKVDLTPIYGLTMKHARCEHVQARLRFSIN

Sequence of rabbit fast skeletal muscle myofibrils (P02586 2-160 limits assumed): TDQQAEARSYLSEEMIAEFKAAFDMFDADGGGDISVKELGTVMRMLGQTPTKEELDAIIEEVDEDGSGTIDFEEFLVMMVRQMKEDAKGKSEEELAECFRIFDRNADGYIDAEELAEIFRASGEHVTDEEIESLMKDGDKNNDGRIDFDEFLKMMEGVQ
Sequence of rabbit fast skeletal muscle myofibrils (P02643 2-182 limits assumed): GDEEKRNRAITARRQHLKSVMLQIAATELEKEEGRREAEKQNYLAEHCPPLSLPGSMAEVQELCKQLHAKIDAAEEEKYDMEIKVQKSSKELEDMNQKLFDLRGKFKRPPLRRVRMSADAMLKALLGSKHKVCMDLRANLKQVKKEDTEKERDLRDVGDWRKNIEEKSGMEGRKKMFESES
Sequence of rabbit fast skeletal muscle myofibrils (P02641 2-279 limits assumed): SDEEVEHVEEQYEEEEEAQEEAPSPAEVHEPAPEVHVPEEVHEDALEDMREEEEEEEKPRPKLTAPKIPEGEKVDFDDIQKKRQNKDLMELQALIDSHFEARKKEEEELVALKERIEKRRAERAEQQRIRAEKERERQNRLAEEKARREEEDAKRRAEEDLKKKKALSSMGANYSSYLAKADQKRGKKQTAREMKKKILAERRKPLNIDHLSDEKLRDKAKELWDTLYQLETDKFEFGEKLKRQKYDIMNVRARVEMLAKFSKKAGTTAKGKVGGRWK

| SMILES | clearance (Rat pharmacokinetics; 1 mg/kg) [mL/min/kg] | fold improvement in biochemical potency over comparator [1] [fold] | force produced by the tibialis anterior (tibialis anterior) | clearance (Mouse pharmacokinetics) [mL/min/kg] | Re (h), ratio of extraction in microsomes [2] | in vivo clearance as share of hepatic blood flow [3] | drug-drug interaction: change of Riluzole concentrations [4] | primary end point: change from baseline in slow vital capacity (SVC) at 24 weeks (patients with ALS) | grip strength [5] | clearance (Rat pharmacokinetics) [mL/min/kg] | Re (r), ratio of extraction in microsomes (Microsomal turnover, rat) | muscle function and performance in ALS mouse model (B6SJL-SOD1^G93A mouse) | in situ EDL muscle force [6] | in situ EDL muscle force ([6]; listed as tirasemtiv) | IC50 shift at 30 min (CYP1A2) |
| --- | --- | --- | --- | --- | --- | --- | --- | --- | --- | --- | --- | --- | --- | --- | --- |
| CCC(CC)n1c(=O)[nH]c2ncc(Br)nc21 [Compound 14] | 19 | 3 |  |  |  |  |  |  |  |  |  |  |  |  |  |
| CCC(CC)n1c(=O)[nH]c2ncc(Cl)nc21 [Compound 21] | 7.7 |  |  |  |  |  |  |  |  |  |  |  |  |  |  |
| C#Cc1cnc2nc(O)n(C(CC)CC)c2n1 [Compound 25, tirasemtiv] | 2.6 | 3 | increased force produced by the tibialis anterior in a dose-, concentration-, and frequency-dependent manner | 13.9 | <0.21 | less than 15 % of hepatic blood flow | approximate doubling of Riluzole concentrations | did not meet its primary end point | increased grip strength | 2.6 | 0.26 | significantly increased submaximal isometric force, forelimb grip strength, grid hang time, and rotarod performance | rapid, dose-dependent increases in muscle force at submaximal stimulation rates | concentration-dependent improvement in muscle force production in situ | > 3 |
